How the values were obtained:
CHO [1] = assay: The minimun drug concentration that gives rise to colonies containing fewer than 50 cells after incubation at 37 degree C against chinese hamster ovary cells; format: functional, cell-based; conditions: Cricetulus griseus
In short: (§1)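 About 200 cells per dish were grown as clones in drug at 0, 0.5, 1.5, 5, 10, 50 or 100 μM for 7 d at 37 °C in humidified CO2. Colonies were fixed with 10% formaldehyde and stained with 0.1% crystal violet. The value is the lowest tested concentration giving colonies of fewer than 50 cells.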

[2] = The compound was tested for half life in aqueous media in 0.20 M HCl/KCl solution, at pH 1.0; format: ADME
In short: (§2)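 A 10^-3 M aqueous stock was diluted into each buffer to a final 10^-4 M and stirred at room temperature. Aliquots were taken at intervals (typically 2–100 h) and parent drug was quantified by reverse-phase C-18 HPLC with UV detection at 268 nm. Half-lives are the average of triplicate determinations.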

Mus musculus [3] = assay: The compound was tested for change in weight for mice implanted intraperitoneally with P-388/0 Leukemia cell line at 149 mg/kg; format: functional; conditions: route intraperitoneal
In short: (§3)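 Male BDF1 mice inoculated ip on day 0 with 1 × 10^6 leukemia cells (six mice per group, average weight 22 g). Dosing ip once daily for 5 consecutive days starting 24 h after implantation. Fluoropyrimidine references in 0.9% saline; prodrugs formulated with Emulphor 620; vehicle controls 0.2 mL. Percent body weight change recorded per group.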

Mus musculus [4] = assay: The compound was tested for mean survival time for 15 mice implanted Intraperitoneally with P-388/0 Leukemia cell line at 223 mg/kg; format: functional; conditions: route intraperitoneal
In short: (§4)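 P-388/0 or P-388/FU cells (1×10^6) implanted ip into male BDF1 mice on day 0. Dosing was ip, daily for 5 consecutive days beginning 24 h later, in saline or Emulphor 620 vehicle. Six mice per treated group. Animals followed to death and median survival time recorded in days. The control group had 15 mice.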

Mus musculus [5] = assay: The compound was tested for change in weight for mice implanted intraperitoneally with P-388/FU Leukemia cell line at 223 mg/kg; format: functional; conditions: route intraperitoneal; in short: as §3
Mus musculus [6] = assay: The compound was tested for change in weight for mice implanted intraperitoneally with P-388/FU Leukemia cell line at 149 mg/kg; format: functional; conditions: route intraperitoneal; in short: as §3
[7] = The compound was tested for half life in aqueous media in 0.05 M sodium acetate buffer, at pH 4.0; format: ADME; in short: as §2
Mus musculus [8] = assay: The compound was tested for mean survival time for 15 mice implanted Intraperitoneally with P-388/FU Leukemia cell line at 335 mg/kg; format: functional; conditions: route intraperitoneal; in short: as §4
Mus musculus [9] = assay: The compound was tested for increase in life span for mice implanted intraperitoneally with P-388/FU Leukemia cell line at 149 mg/kg; format: functional; conditions: P388, ip, route intraperitoneal
In short: (§5)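 Male BDF1 mice, six per group, implanted ip with 1×10^6 P-388/0 or P-388/FU cells on day 0. Dosed ip daily for 5 days from 24 h post-implant, in saline or Emulphor 620 vehicle. Mice observed until death. %ILS = (T/C − 1)×100, from median survival of treated mice (T) versus saline-treated controls (C).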

CHO [10] = assay: The minimun drug concentration that gives rise to colonies containing fewer than 50 cells after incubation at 37 degree C against chinese hamster ovary cells 20 fold resistant to fluoroudine; format: functional, cell-based; conditions: Cricetulus griseus; in short: as §1
[11] = The compound was tested for half life in aqueous media in 0.05 M NaOH, at pH 11.7; format: ADME; conditions: aqueous 0.05 M NaOH; in short: as §2
[12] = The compound was tested for half life in aqueous media in 0.05 M potassium phosphate buffer, at pH 7.4; format: ADME; in short: as §2
Mus musculus [13] = assay: The compound was tested for mean survival time for 15 mice implanted Intraperitoneally with P-388/0 Leukemia cell line at 335 mg/kg; format: functional; conditions: route intraperitoneal; in short: as §4
[14] = The compound was tested for half life in aqueous media in 0.05 M NaOH, at 12.6; format: ADME; conditions: aqueous 0.05 M NaOH, pH 12.6; in short: as §2
Mus musculus [15] = assay: The compound was tested for increase in life span for mice implanted intraperitoneally with P-388/0 Leukemia cell line at 149 mg/kg; format: functional; conditions: P388, ip, route intraperitoneal; in short: as §5
Mus musculus [16] = assay: The compound was tested for increase in life span for mice implanted intraperitoneally with P-388/FU Leukemia cell line at 223 mg/kg; format: functional; conditions: P388, ip, route intraperitoneal; in short: as §5
Mus musculus [17] = assay: The compound was tested for change in weight for mice implanted intraperitoneally with P-388/0 Leukemia cell line at 335 mg/kg; format: functional; conditions: route intraperitoneal; in short: as §3
Mus musculus [18] = assay: The compound was tested for increase in life span for mice implanted intraperitoneally with P-388/0 Leukemia cell line at 223 mg/kg; format: functional; conditions: P388, ip, route intraperitoneal; in short: as §5
Mus musculus [19] = assay: The compound was tested for change in weight for mice implanted intraperitoneally with P-388/FU Leukemia cell line at 335 mg/kg; format: functional; conditions: route intraperitoneal; in short: as §3
Mus musculus [20] = assay: The compound was tested for change in weight for mice implanted intraperitoneally with P-388/0 Leukemia cell line at 223 mg/kg; format: functional; conditions: route intraperitoneal; in short: as §3
Mus musculus [21] = assay: The compound was tested for increase in life span for mice implanted intraperitoneally with P-388/0 Leukemia cell line at 335 mg/kg; format: functional; conditions: P388, ip, route intraperitoneal; in short: as §5
Mus musculus [22] = assay: The compound was tested for mean survival time for 15 mice implanted Intraperitoneally with P-388/FU Leukemia cell line at 223 mg/kg; format: functional; conditions: route intraperitoneal; in short: as §4
Mus musculus [23] = assay: The compound was tested for mean survival time for 15 mice implanted Intraperitoneally with P-388/FU Leukemia cell line at 149 mg/kg; format: functional; conditions: route intraperitoneal; in short: as §4
[24] = The compound was tested for half life in aqueous media in 0.05 M Tris-HCl buffer, at pH 9.0; format: ADME; in short: as §2
Mus musculus [25] = assay: The compound was tested for mean survival time for 15 mice implanted Intraperitoneally with P-388/0 Leukemia cell line at 149 mg/kg; format: functional; conditions: route intraperitoneal; in short: as §4
Mus musculus [26] = assay: The compound was tested for increase in life span for mice implanted intraperitoneally with P-388/FU Leukemia cell line at 335 mg/kg; format: functional; conditions: P388, ip, route intraperitoneal; in short: as §5

Question: Which IC50 (CHO [1]) does the source give for `CC(C)(C)C(=O)OCOP(=O)(OCOC(=O)C(C)(C)C)OC[C@H]1O[C@@H](n2cc(F)c(=O)[nH]c2=O)C[C@@H]1O` here?
Answer: The IC50 was 5 µM.

Question: And the half-life [2]?
Answer: Its half-life is 142 h.

Question: And the Weight change (Mus musculus [3])?
Answer: The Weight change was 3%.

Question: What about the MST (Mus musculus [4]) of the same compound?
Answer: Its MST is 16 days.

Question: And the Weight change (Mus musculus [5])?
Answer: The Weight change was -12%.

Question: What about the Weight change (Mus musculus [6]) of the same compound?
Answer: Its Weight change is -9%.

Question: What about the half-life [7] of the same compound?
Answer: Its half-life is 172 h.

Question: And the MST (Mus musculus [8])?
Answer: The MST was 18 days.

Question: And the ILS at 149 mg/kg (Mus musculus [9])?
Answer: Its ILS at 149 mg/kg is 55%.

Question: What about the IC50 (CHO [10]) of the same compound?
Answer: The IC50 was 5 µM.

Question: And the half-life [11]?
Answer: Its half-life is 0.37 h.

Question: And the half-life [12]?
Answer: The half-life was 40.2 h.

Question: What about the MST (Mus musculus [13]) of the same compound?
Answer: Its MST is 19 days.

Question: And the half-life [14]?
Answer: The half-life was 1.8 min.

Question: What about the ILS at 149 mg/kg (Mus musculus [15]) of the same compound?
Answer: Its ILS at 149 mg/kg is 36%.

Question: And the ILS at 223 mg/kg (Mus musculus [16])?
Answer: The ILS at 223 mg/kg was 64%.

Question: What about the Weight change (Mus musculus [17]) of the same compound?
Answer: Its Weight change is -12%.

Question: And the ILS at 223 mg/kg (Mus musculus [18])?
Answer: The ILS at 223 mg/kg was 45%.

Question: What about the Weight change (Mus musculus [19]) of the same compound?
Answer: Its Weight change is -13%.

Question: And the Weight change (Mus musculus [20])?
Answer: Its Weight change is -11%.

Question: What about the ILS at 335 mg/kg (Mus musculus [21]) of the same compound?
Answer: Its ILS at 335 mg/kg is 73%.

Question: And the MST (Mus musculus [22])?
Answer: The MST was 18 days.

Question: And the MST (Mus musculus [23])?
Answer: Its MST is 17 days.

Question: What about the half-life [24] of the same compound?
Answer: The half-life was 21.6 h.

Question: And the MST (Mus musculus [25])?
Answer: Its MST is 15 days.

Question: What about the ILS at 335 mg/kg (Mus musculus [26]) of the same compound?
Answer: The ILS at 335 mg/kg was 64%.

— ChEMBL document CHEMBL1127405, “Synthesis and antitumor evaluation of bis[(pivaloyloxy)methyl] 2'-deoxy-5-fluorouridine 5'-monophosphate (FdUMP): a strategy to introduce nucleotides into cells” (J Med Chem, 1994)
